Experimental data reported in ChEMBL document CHEMBL1152859, “The novel phosphoramidate derivatives of NSAID 3-hydroxypropylamides: synthesis, cytostatic and antiviral activity evaluations” (Eur J Med Chem, 2009).
The source made the active and inactive calls. The calls are words filed in the database; no cut-off is given here.

Tests used:
Human alphaherpesvirus 3 = test: Antiviral activity against Varicella-Zoster virus infected in HEL cells assessed as inhibition of virus-induced cytopathicity; type: functional, organism-based
CCRF-CEM = test: Cytostatic activity against human CEM cells after 72 hrs by MTT assay; type: functional, cell-based
Vaccinia virus = test: Antiviral activity against Vaccinia virus infected in HEL cells assessed as inhibition of virus-induced cytopathicity; type: functional, organism-based; details: Orthopoxvirus vaccinia
In short: (§1)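 Cell cultures were exposed for 2 h to 100 CCID50 of virus, and residual virus was then removed. Infected cells were further incubated with medium containing varying compound concentrations for 3 days at 37 °C. Virus-induced cytopathogenicity was scored microscopically. EC50 is the concentration giving a 50% reduction of cytopathogenicity.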

Human alphaherpesvirus 1 = test: Antiviral activity against Herpes simplex virus 1 infected in HEL cells assessed as inhibition of virus-induced cytopathicity; type: functional, organism-based
Cytomegalovirus = test: Antiviral activity against Cytomegalovirus infected in HEL cells assessed as inhibition of virus-induced cytopathicity; type: functional, organism-based
In short: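 Confluent HEL fibroblasts were infected with CMV strains Davis and AD-169 at 100 PFU per well for 2 h, then virus was removed. Graded concentrations were added in duplicate and cultures kept 7 days at 37 °C. Cytopathogenicity was scored microscopically after ethanol fixation and Giemsa staining. EC50 is the 50% reduction.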

[1] = test system: Vesicular stomatitis virus; test: Antiviral activity against Vesicular stomatitis virus infected in human HeLa cells assessed as inhibition of virus-induced cytopathicity; type: functional, organism-based; in short: as §1
Coxsackievirus B4 [2] = test: Antiviral activity against Coxsackievirus B4 infected in human HeLa cells assessed as inhibition of virus-induced cytopathicity; type: functional, organism-based
In short: (§2)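 Cells were infected with 100 CCID50 of virus for 2 h, then residual virus was removed. Medium with graded compound concentrations was added and cultures were kept 3 days at 37 °C. Cytopathogenicity was scored microscopically. EC50 is the concentration reducing virus-induced cytopathogenicity by 50%.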

[3] = test system: Respiratory syncytial virus; test: Antiviral activity against Respiratory syncytial virus infected in human HeLa cells assessed as inhibition of virus-induced cytopathicity; type: functional, organism-based; in short: as §2
L1210 = test: Cytostatic activity against mouse L1210 cells after 48 hrs by MTT assay; type: functional, cell-based; details: L1210, 48 h
Human respirovirus 3 = test: Antiviral activity against Parainfluenza-3 virus infected in african green monkey Vero cells assessed as inhibition of virus-induced cytopathicity; type: functional, organism-based; in short: as §2
[4] = test system: Human immunodeficiency virus 1; test: Antiviral activity against HIV1 3B infected in human CEM cells assessed as inhibition of virus-induced cytopathicity; type: functional, organism-based; details: CCRF-CEM
Punta Toro virus = test: Antiviral activity against Punta Toro virus infected in african green monkey Vero cells assessed as inhibition of virus-induced cytopathicity; type: functional, organism-based; in short: as §2
Sindbis virus = test: Antiviral activity against Sindbis virus infected in african green monkey Vero cells assessed as inhibition of virus-induced cytopathicity; type: functional, organism-based; in short: as §2
NCI-H460 = test: Cytostatic activity against human H460 cells after 72 hrs by MTT assay; type: functional, cell-based; details: NCI-H460, 72 h
In short: (§3)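 Monolayer cells were grown in DMEM with 10% FBS, 2 mM L-glutamine, penicillin and streptomycin at 37 °C under 5% CO2. They were seeded on day 0 at 1 × 10⁴ to 3 × 10⁴ cells/ml and exposed to five 10-fold dilutions (10⁻⁸ to 10⁻⁴ M) for 72 h, with a solvent control. Read-out was MTT. Quadruplicates in three experiments (WI 38: one experiment). IC50 by linear regression of percentage-of-growth.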

MIA PaCa-2 = test: Cytostatic activity against human MIAPaCa2 cells after 72 hrs by MTT assay; type: functional, cell-based; details: MIA PaCa-2, 72 h; in short: as §3
MCF7 = test: Cytostatic activity against human MCF7 cells after 72 hrs by MTT assay; type: functional, cell-based; details: MCF7, 72 h; in short: as §3
HeLa = test: Cytostatic activity against human HeLa cells after 72 hrs by MTT assay; type: functional, cell-based; in short: as §3
[5] = test system: Mammalian orthoreovirus 1; test: Antiviral activity against Reovirus 1 infected in african green monkey Vero cells assessed as inhibition of virus-induced cytopathicity; type: functional, organism-based; in short: as §2
[6] = Cytostatic activity against human WI38 cells after 72 hrs by MTT assay; type: ADME, cell-based; details: WI-38, 72 h; in short: as §3
SW-620 = test: Cytostatic activity against human SW620 cells after 72 hrs by MTT assay; type: functional, cell-based; details: SW-620, 72 h; in short: as §3
Coxsackievirus B4 [7] = test: Antiviral activity against Coxsackievirus B4 infected in african green monkey Vero cells assessed as inhibition of virus-induced cytopathicity; type: functional, organism-based; in short: as §2
[8] = Cytostatic activity against human Molt4/C8 cells after 72 hrs by MTT assay; type: functional, cell-based; details: MOLT-4, 72 h
Human alphaherpesvirus 2 = test: Antiviral activity against Herpes simplex virus 2 infected in HEL cells assessed as inhibition of virus-induced cytopathicity; type: functional, organism-based
[9] = test system: Human immunodeficiency virus 2; test: Antiviral activity against HIV2 ROD infected in human CEM cells assessed as inhibition of virus-induced cytopathicity; type: functional, organism-based; details: CCRF-CEM
[10] = test system: Vesicular stomatitis virus; test: Antiviral activity against Vesicular stomatitis virus infected in HEL cells assessed as inhibition of virus-induced cytopathicity; type: functional, organism-based; in short: as §1

| SMILES | Activity (Human alphaherpesvirus 3) | IC50 (CCRF-CEM) [µM] | Activity (Vaccinia virus) | Activity (Human alphaherpesvirus 1) | Activity (Cytomegalovirus) | Activity [1] | Activity (Coxsackievirus B4 [2]) | Activity [3] | IC50 (L1210) [µM] | Activity (Human respirovirus 3) | Activity [4] | Activity (Punta Toro virus) | Activity (Sindbis virus) | IC50 (NCI-H460) [µM] | IC50 (MIA PaCa-2) [µM] | IC50 (MCF7) [µM] | IC50 (HeLa) [µM] | Activity [5] | IC50 (SW-620) [µM] | Activity (Coxsackievirus B4 [7]) | other results |
| --- | --- | --- | --- | --- | --- | --- | --- | --- | --- | --- | --- | --- | --- | --- | --- | --- | --- | --- | --- | --- | --- |
| COC(=O)[C@H](C)NP(=O)(OCCCNC(=O)C(C)c1cccc(Oc2ccccc2)c1)Oc1ccc(Cl)cc1 (stereo not given in full) | inactive | 38 | inactive | inactive | inactive | inactive | inactive | inactive | 24 | inactive | inactive | inactive | inactive | 13 | 5 | 12 | 6 | inactive | 7 | inactive | IC50 [6]: 20 µM; IC50 [8]: 39 µM; Activity (Human alphaherpesvirus 2): inactive; Activity [9]: inactive; Activity [10]: inactive |
| COc1ccc2c(c1)c(CC(=O)NCCCO)c(C)n2C(=O)c1ccc(Cl)cc1 | inactive | 78 | inactive | inactive | inactive | inactive | inactive | inactive | 179 | inactive | inactive | inactive | inactive | > 100 | 44 | 22 | 26 | inactive | 47 | inactive | IC50 [8]: 113 µM; Activity (Human alphaherpesvirus 2): inactive; Activity [9]: inactive; Activity [10]: inactive |
| CC(C(=O)NCCCO)c1cccc(C(=O)c2ccccc2)c1 (stereo not given) | inactive | 71 | inactive | inactive | inactive | inactive | inactive | inactive | 273 | inactive | inactive | inactive | inactive | > 100 | > 100 | > 100 | > 100 | inactive | > 100 | inactive | IC50 [8]: 97 µM; Activity (Human alphaherpesvirus 2): inactive; Activity [9]: inactive; Activity [10]: inactive |
| COC(=O)[C@H](C)NP(=O)(OCCCNC(=O)C(C)c1ccc(CC(C)C)cc1)Oc1ccc(Cl)cc1 (stereo not given in full) | inactive | 90 | inactive | inactive | inactive | inactive | inactive | inactive | 64 | inactive | inactive | inactive | inactive | 19 | 13 | 14 | 15 | inactive | 21 | inactive | IC50 [6]: 21 µM; IC50 [8]: 48 µM; Activity (Human alphaherpesvirus 2): inactive; Activity [9]: inactive; Activity [10]: inactive |
| COC(=O)[C@H](C)NP(=O)(OCCCNC(=O)Cc1c(C)n(C(=O)c2ccc(Cl)cc2)c2ccc(OC)cc12)Oc1ccc(Cl)cc1 (stereo not given in full) | inactive | 11 | inactive | inactive | inactive | inactive | inactive | inactive | 24 | inactive | inactive | inactive | inactive | 18 | 8 | 16 | 17 | inactive | 15 | inactive | IC50 [6]: 16 µM; IC50 [8]: 28 µM; Activity (Human alphaherpesvirus 2): inactive; Activity [9]: inactive; Activity [10]: inactive |
| CC(C(=O)NCCCO)c1cccc(Oc2ccccc2)c1 (stereo not given) | inactive | 71 | inactive | inactive | inactive | inactive | inactive | inactive | 230 | inactive | inactive | inactive | inactive | > 100 | > 100 | > 100 | > 100 | inactive | > 100 | inactive | IC50 [8]: 99 µM; Activity (Human alphaherpesvirus 2): inactive; Activity [9]: inactive; Activity [10]: inactive |
| CC(C)Cc1ccc(C(C)C(=O)NCCCO)cc1 (stereo not given) | inactive | 55 | inactive | inactive | inactive | inactive | inactive | inactive | 213 | inactive | inactive | inactive | inactive | > 100 | ≥ 100 | > 100 | > 100 | inactive | > 100 | inactive | IC50 [8]: 93 µM; Activity (Human alphaherpesvirus 2): inactive; Activity [9]: inactive; Activity [10]: inactive |
| O=C(Cc1ccccc1Nc1c(Cl)cccc1Cl)NCCCO | inactive | 212 | inactive | inactive | inactive | inactive | inactive | inactive | 200 | inactive | inactive | inactive | inactive | 68 | 54 | 39 | 46 | inactive | 36 | inactive | IC50 [8]: 215 µM; Activity (Human alphaherpesvirus 2): inactive; Activity [9]: inactive; Activity [10]: inactive |
| COC(=O)[C@H](C)NP(=O)(OCCCNC(=O)Cc1ccccc1Nc1c(Cl)cccc1Cl)Oc1ccc(Cl)cc1 (stereo not given in full) | inactive | 22 | inactive | inactive | inactive | inactive | inactive | inactive | 13 | inactive | inactive | inactive | inactive | 17 | 16 | 9 | 16 | inactive | 16 | inactive | IC50 [6]: 18 µM; IC50 [8]: 9.7 µM; Activity (Human alphaherpesvirus 2): inactive; Activity [9]: inactive; Activity [10]: inactive |
